Source: PubChem (The Scripps Research Institute Molecular Screening Center)
CHO parental Ca – ATP-evoked calcium signal inhibitors, parental CHO, primary screen, counter-screen for OX1R antagonist project, cell-based, fluorescence, Fluo-8 calcium dye; 330,000 tested, 0.63% active; parental CHO-K1, ATP-induced calcium, Fluo-8 fluorescence; inhibition, % at 5.6 µM;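 active means inhibition above that plate's mean sample inhibition plus 3 SD, cut at about 26% in these data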;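 further: 0% = ATP-challenged DMSO wells and 100% = DMSO wells without ATP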
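test system = CHO parental line | reagent = ATP stimulus | measured by = intracellular calcium via Fluo-8 no-wash fluorescent dye | control set = ATP and no-ATP DMSO wells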
OX1R antag-1 – antagonists of human orexin 1 receptor (OX1R). Orexin/Hypocretin receptor type 1 (Homo sapiens), O43613. OX1R-expressing cells, FRET antagonist read-out. inhibition, % at 6.6 µM. 330,000 tested, 1.8% active; in the data active means inhibition mostly above about 38%, no sharp cut-off; inactive means mostly below about 40%;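 further: 0% = agonist challenge alone and 100% = reference antagonist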
GPR7 antag – GPR7 receptor antagonists, primary screen, cell-based, fluorescence, single concentration. GPR7-expressing cells, fluorescence antagonist assay. inhibition, % at 4.4 µM. 290,000 tested, 1.1% active; in the data active means inhibition above about 16%, passing the limit was not always enough;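 further: cells stimulated with the agonist NPW; 0% = agonist with vehicle and 100% = vehicle without agonist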
Target sequence (P48145 whole entry, looked up): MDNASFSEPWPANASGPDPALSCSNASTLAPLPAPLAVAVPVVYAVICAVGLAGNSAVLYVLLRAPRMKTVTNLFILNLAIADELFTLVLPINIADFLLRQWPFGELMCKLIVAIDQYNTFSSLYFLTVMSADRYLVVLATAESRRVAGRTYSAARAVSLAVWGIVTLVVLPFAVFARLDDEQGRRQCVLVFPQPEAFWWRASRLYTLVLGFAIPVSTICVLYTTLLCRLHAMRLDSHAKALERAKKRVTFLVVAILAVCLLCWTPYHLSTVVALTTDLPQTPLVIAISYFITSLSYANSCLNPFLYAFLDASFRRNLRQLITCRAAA
TAAR1 ag – human TAAR1 agonists, primary screen, Fluo-8 calcium fluorescence, CHO RD-HGA16 cells. Trace amine-associated receptor 1 (Homo sapiens), Q96RJ0. vehicle wells 0%, saturating PEA agonist 100%. activation, % at 3 µM. AID 624467, 2012. 360,000 tested, 0.99% active;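 active means activation above the mean activation of all test compounds in the run plus 3 SD, cut at about 38% in these data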
Target sequence (Q96RJ0 whole entry, looked up): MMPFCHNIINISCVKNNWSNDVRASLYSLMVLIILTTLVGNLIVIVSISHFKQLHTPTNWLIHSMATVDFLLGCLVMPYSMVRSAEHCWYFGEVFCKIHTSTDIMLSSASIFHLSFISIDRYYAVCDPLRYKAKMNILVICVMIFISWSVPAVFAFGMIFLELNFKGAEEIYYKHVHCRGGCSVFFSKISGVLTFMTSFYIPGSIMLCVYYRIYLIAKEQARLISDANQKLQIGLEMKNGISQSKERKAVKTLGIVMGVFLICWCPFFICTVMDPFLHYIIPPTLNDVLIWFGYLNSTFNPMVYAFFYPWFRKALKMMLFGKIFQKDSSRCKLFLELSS
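System: CHO RD-HGA16 cells carrying human TAAR1 plus Gα16; Incubation: 17-24 h seeding, 75 min 37 °C dye, 30 min RT; Measured by: Fluo-8 fluorescence, 5 s baseline then 140 s kinetic read; Control set: DMSO and PEA EC100; Replication: single well for each compound.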
TAAR1 antagonist – human TAAR1 antagonists, primary screen, Fluo-8 calcium fluorescence, CHO RD-HGA16 cells. antagonist. 360,000 tested, 1.5% active. AID 624466, 2012. inhibition, % at 3 µM;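 active means inhibition above a per-plate cutoff, the mean inhibition of test compounds on that plate plus 3 SD, cut at about 49% in these data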;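 further: 0% = DMSO plus EC80 beta-PEA response and 100% = DMSO alone without agonist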
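System: RD-HGA16 CHO cells with stable hTAAR1 and Gα16 | Probe or stimulus: EC80 β-phenethylamine stimulus | Dosing: 3 µM, single point | Times: Dye loading 75 min at 37 °C, then 30 min room temperature | Measured by: Fluo-8 calcium-sensitive fluorescence | Read-out basis: % inhibition of agonist calcium response | Replicates: n of 1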
OX1R antag-2 – OX1R (HCRTR1) antagonists, primary screen, fluorescence, CHO/OX1R cells, Fluo-8 calcium, orexin A; Orexin/Hypocretin receptor type 1 (Homo sapiens), O43613; Fluo-8 calcium fluorescence; inhibition, % at 5 µM; 330,000 tested, 0.43% active; AID 434989, 2010;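 active means inhibition above its plate's threshold, mean inhibition of all tested compounds on the plate plus 3 SD, cut at about 37% in these data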;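 further: 0% = orexin A challenge wells and 100% = SB-334867-A antagonist wells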
The depositor's hits bear a star; x = not tested or not shown. Sampled rows, rich in hits. Any-hit rate of the full collection: about 4.5%.

SMILES	CHO parental Ca	OX1R antag-1	GPR7 antag	TAAR1 ag	TAAR1 antagonist	OX1R antag-2
CCOc1ccc(C(=O)/C=C/c2cn(CN3CCN(C)CC3)c3ccccc23)cc1	-23.5	57.1*	9.5	7.9	10.3	13.7
Cc1ccc(C(=O)OCC(=O)NC(=O)NCc2ccccc2)cc1C	3.9	0.9	x	30.4	50.1*	-8.3
COc1ccc(NC(=O)Nc2ccc3c(c2)CCC3)cc1OC	5.2	37.5	-7.1	4.8	17.0	-11.2
CCN(CC(=O)Nc1c(F)cccc1F)C(=O)C(C)SCc1nc2sc(C)c(C)c2c(=O)[nH]1 (centres undefined)	-13.7	67.3*	-17.4	2.7	-6.8	-14.7
COc1ccc(CNC(=O)N2[C@H]3CC[C@@H]2C=C(c2ccc(F)cc2OCc2ccccc2)C3)cc1OC	x	x	x	8.0	49.0*	x
CCOC(=O)C1(Cc2ccccc2)CCCN(C(=O)COc2ccccc2OC)C1 (centres undefined)	x	x	x	2.3	-11.8	x
COc1ccccc1C(c1nnnn1CCc1ccccc1)N1CCN(c2ccccc2)CC1 (centres undefined)	-5.6	17.2	22.7*	4.9	12.1	-13.7
CC(C)CC(N)c1csc(Nc2ccc(C(=O)c3ccccc3)cc2)n1 (centres undefined)	x	x	x	41.0*	28.6	x
COc1ccc(N(CC(=O)NCc2ccccc2C)S(=O)(=O)c2ccccc2[N+](=O)[O-])c(OC)c1	-16.8	63.9*	14.2	5.2	21.9	14.4
COc1ccc(Cl)cc1Cn1c(C)c(C(=O)NCc2cccc([N+](=O)[O-])c2)sc1=O	x	x	x	1.6	20.9	x
Cc1ccc(S(=O)(=O)N2CCOCC2)cc1NC(=O)c1cc(-c2ccccn2)nc2ccccc12	-18.4	7.5	-15.8	14.5	49.1*	-31.8
CCC(C)(C(=O)NC1CCCCC1)N(Cc1ccco1)C(=O)c1cnccn1 (centres undefined)	-14.8	14.6	15.8*	2.6	-6.9	-17.3
O=C1c2ccccc2C(=O)N1CCCCCc1nc(-c2ccccc2)no1	-11.7	74.4*	-20.0	9.3	14.6	26.6
COc1ccccc1-c1c(C)nn2c(N3CCN(c4ccccc4OC)CC3)cc(C)nc12	-9.4	6.4	-11.1	-0.9	-1.4	-15.6
COc1ccc(Cl)cc1-c1noc([C@@H]2O[C@H](CO)[C@H](O)[C@H](O)[C@H]2O)n1	x	x	x	0.6	-3.4	x
CCOC(=O)c1[nH]c(C)c(CN(C(C)=O)c2ccc(OCC)cc2)c1C	-13.3	8.7	22.1*	4.6	4.6	-23.0
CC(=O)Nc1ccc(OS(=O)(=O)c2ccccc2C)cc1	-6.6	1.8	-7.4	0.9	8.1	-21.2
Cn1c(CO)cnc1SCc1ccc([N+](=O)[O-])cc1	-4.2	72.6*	-3.0	-0.9	0.8	-8.6
CC(C)(C)OC(=O)NCCCCCNC(=O)c1[nH]cnc1C(=O)N[C@@H](Cc1ccccc1)C(=O)OC(C)(C)C	40.2*	2.8	x	x	x	40.8
CC(O)C(NS(=O)(=O)c1ccc(Cl)cc1)C(=O)OCC(=O)c1c[nH]c2ccccc12 (centres undefined)	15.9	0.6	15.2	18.6	58.0*	6.7
O=C(c1ccco1)N1CCN(Cc2nc3ccc([N+](=O)[O-])cc3c(=O)n2-c2ccccc2F)CC1	-9.9	8.6	0.9	18.4	68.7*	-6.5
C=Cc1ccc(Cn2nc(-c3ccccc3)ccc2=O)cc1	49.9*	7.2	22.4	0.2	6.8	-3.4
COc1cc(/C=N/n2cnc3c(sc4nc(C)cc(C)c43)c2=O)ccc1O	-6.7	7.1	-15.1	x	x	-8.1
COC(=O)CNC(c1ccccc1)c1cc(Br)ccc1NC(=O)OCc1ccccc1 (centres undefined)	3.6	16.0	-12.8	2.2	12.7	4.6
CC1(C)CCN2CCC(C)(C)c3c(O)ccc1c32	38.4*	14.4	22.5	23.6	17.4	40.5*
SMILES	CHO parental Ca	OX1R antag-1	GPR7 antag	TAAR1 ag	TAAR1 antagonist	OX1R antag-2
N/C(=N\OC(=O)Oc1ccccc1)c1ccc([N+](=O)[O-])cc1	3.5	67.5*	-0.4	2.1	-0.1	-7.1
CC(=O)c1sc(NC(=O)C=C(C)C)nc1C	-1.9	16.6	2.5	15.5	-2.2	-8.6
O=C(NCc1ccc(F)c(F)c1)c1cccc2c(-c3cccnc3)coc12	x	x	x	6.8	43.8	x
COCCOc1ccc(C(F)(F)F)cc1NC(=O)COC(=O)C12CC3CC(CC(O)(C3)C1)C2	-1.6	0.4	-2.4	6.0	0.6	-19.6
Oc1c(Br)cc(/C=N/NC(=S)NCc2ccco2)cc1Br	-5.1	37.1*	1.4	4.4	-21.2	-1.7
CSc1ccc(/C=C(\C#N)C(=O)NC2CCCCC2C)cc1 (centres undefined)	-28.7	25.0	0.6	5.7	-20.5	-30.5
CCOC(=O)c1cn(CC(=O)Nc2cccc(F)c2)nn1	4.7	-4.0	10.5	4.5	-4.3	-3.8
COc1cc(/C=C(\C#N)c2nc3ccccc3[nH]2)c([N+](=O)[O-])cc1OCc1ccccc1	-6.8	49.9	-8.5	9.2	53.9*	-3.9
C=CCCC1CN(Cc2ccc(OC)cc2)S(=O)(=O)c2c(Oc3ccc(C(C)C)cc3)cccc2O1 (centres undefined)	x	x	x	0.0	-22.0	x
Cc1cc2c(cc1S(=O)(=O)N1CCN(c3cccc(C)c3C)CC1)OCCN2C	57.3*	6.3	3.7	-0.1	2.5	-37.1
O=S(=O)(c1ccc(N2CCC(c3ccc(Cl)cc3)=N2)cc1)N(CCO)CCO	62.2*	6.7	-7.6	6.8	11.4	45.8*
CC(C)C(NS(=O)(=O)c1c(Cl)cccc1Cl)C(=O)OCC(=O)c1c[nH]c2ccccc12 (centres undefined)	-12.0	24.0	-0.4	6.9	20.4	-7.3
COc1ccc(OCC(=O)Nc2ccccc2C(=O)NC2CC2)cc1	9.3	5.3	x	12.9	18.1	-7.7
CCCc1nnc(NC(=O)Cn2c(=O)sc3ccccc32)s1	-10.3	4.5	16.9	46.0*	-0.3	-7.3
CC(C)CN(C(=O)COC(=O)CCN1C(=O)c2ccccc2C1=O)C1CCS(=O)(=O)C1 (centres undefined)	-13.8	18.1	-13.6	0.1	3.4	7.8
O=C(NNc1ccc([N+](=O)[O-])cn1)Nc1ccc(N=Nc2ccccc2)cc1	x	x	x	45.3*	16.5	x
COc1ccc(CCNC(=O)c2ccc(CSc3ccc(Cl)cc3)o2)cc1OC	x	x	x	4.9	65.9*	x
